NR2E3 ag-1: activates human NR2E3 receptor; Q9Y5X4; CHO-S Gal4-NCOR/VP16-NR2E3 two-hybrid, luciferase; inhibition of corepressor binding, % at 3.98 µM; actives 0.35% (n = 360,000); AID 602229;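 active = inhibition above the mean of all tested compounds plus 3 SD, cut at about 70% in these data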;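 also: 0% = DMSO with NR2E3 transfected cells and 100% = cells lacking NR2E3 construct; higher means lower luciferase signal from less NR2E3 corepressor binding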
Target sequence (Q9Y5X4 whole entry, looked up, the tested form may be a part): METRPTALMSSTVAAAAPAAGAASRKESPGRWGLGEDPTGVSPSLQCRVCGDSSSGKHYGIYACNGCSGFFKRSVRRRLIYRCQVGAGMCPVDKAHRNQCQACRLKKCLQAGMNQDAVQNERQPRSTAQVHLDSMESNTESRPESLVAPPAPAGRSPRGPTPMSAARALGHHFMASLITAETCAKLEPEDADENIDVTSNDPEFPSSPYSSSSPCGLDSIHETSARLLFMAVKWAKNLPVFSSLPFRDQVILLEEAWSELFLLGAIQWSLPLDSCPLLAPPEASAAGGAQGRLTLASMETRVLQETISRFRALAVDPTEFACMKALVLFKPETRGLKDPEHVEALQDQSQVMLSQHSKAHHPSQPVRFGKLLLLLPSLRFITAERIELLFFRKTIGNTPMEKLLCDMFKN
NR1D1 modulator: modulators of human Rev-erb alpha DNA binding; activity, % at 10 µM; Rev-erbα–FITC-DNA binding, fluorescence polarization, 90 min; actives 0.79% (n = 370,000); P20393;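 active = activity above about 14%, limit read from the data; passing the limit was not always enough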;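 also: 0% = DMSO wells with 35 nM protein and 100% = DMSO wells with 750 nM protein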
NR2E3 ag-2: activates human photoreceptor nuclear receptor NR2E3 | actives 0.12% (n = 320,000) | GST-NR2E3/biotin-RetCOR TR-FRET, 1536-well | Q9Y5X4 | inhibition of corepressor binding, % at 4.78 µM;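 active = percent inhibition above the cutoff of mean plus 3 SD of all tested compounds, set per screening campaign, cut at about 20% in these data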;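 also: 0% = DMSO wells and 100% = biotin wells as full block of FRET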
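Format: 1536-well format; test system: GST-NR2E3 and biotin-RetCOR proteins; read-out basis: percent inhibition of TR-FRET ratio; timing: 5 h incubation at 4 °C; detection: time-resolved FRET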
PG9 Ab binder: binds the HIV-1 gp120 antibody PG9. TR-FRET gp120-PG9 antibody binding. inhibition, % at 6.7 µM. actives 0.43% (n = 360,000); in the data active = inhibition above about 8.5%
PG9 binder conf: confirmation of small molecules binding HIV-1 gp120 antibody PG9; inhibition, % at 6.7 µM; TR-FRET PG9 antibody binding, biochemical; actives 90% (n = 1,500); shares compounds with PG9 Ab binder; in the data active = inhibition above about 9%
PGV04 counter: PGV04 control antibody binding, counter-screen | actives 95% (n = 1,500) | shares compounds with PG9 Ab binder | inhibition, % at 6.7 µM | TR-FRET PGV04 antibody-gp120 binding, biochemical; in the data active = inhibition above about 9.5%
PG9 binder DR: PG9 antibody binding, dose response; TR-FRET PG9 antibody-gp120 binding inhibition; IC50, µM; shares compounds with PG9 Ab binder; 95 tested, under 10 active; AID 651848; in the data active = IC50 below about 10 µM
PGV04 DR counter: counter-screen for PG9 binders: binding to control antibody PGV04. actives 20% (n = 95). IC50, µM. AID 651937. shares compounds with PG9 Ab binder. TR-FRET binding to control antibody PGV04
PG126 binding DR: PG126 binding, dose response counter-screen | shares compounds with PG9 Ab binder | TR-FRET binding to antibody PG126, counterscreen | IC50, µM | actives 20% (n = 95)
Numbers without * were called inactive; . = no result shown. This is a sample that favours compounds with a hit; in the whole collection about 1.4% have one here. Rule as the data show it, unless noted: active = IC50 below about 9 µM; inactive = the rest.

SMILES	NR2E3 ag-1	NR1D1 modulator	NR2E3 ag-2	PG9 Ab binder	PG9 binder conf	PGV04 counter	others
COc1ccc(C(=O)C2(C(=O)NCc3ccccc3)CC(c3ccccc3C(F)(F)F)=NO2)cc1 (stereo not drawn)	.	13	.	.	.	.
Cc1ccc(S(=O)(=O)N2C(N)=C(C(=O)NCc3ccc(Br)cc3)C(c3ccc(Cl)cc3)C2C(=O)c2ccccc2)cc1 (stereo not drawn)	.	0	.	.	.	.
C[N+]1=C(N)N[C@@]2(C=C3CCCCC3n3c(=O)n(-c4ccccc4)c(=O)n32)C1 (stereo partly drawn)	.	-5	.	.	.	.
COc1ccc(S[C@]2(C(=O)N(C)C)CC(=O)N(C(=O)C3CC3)[C@@H]2c2ccc(OC)cc2)cc1	.	2	.	.	.	.
COc1ccc(-c2nc3c(c(=O)[nH]c(=O)n3Cc3ccccc3)n2CCO)cc1	1	0	0	-1	.	.
Nc1nc(-c2ccc(Cl)cc2)nnc1-c1ccc(Br)cc1	-52	11	0	13*	16*	58*
CC(=O)c1c(OC(=O)c2ccccc2)ccnc1C(F)(F)F	12	-3	2	9.2*	11*	11*
CCOc1ccc(S(=O)(=O)Nc2nc3ccccc3nc2-n2ccc(=NC(=O)c3cccs3)cc2)cc1	-14	9	5	20*	31*	73*
Cc1cc(NC(=O)CSc2nc(-c3cccs3)cc(C(F)(F)F)n2)no1	-25	10	0	24*	34*	43*
CC1(c2nnnn2C2CCCCC2)CSCC(=O)N1CCc1ccc(O)cc1 (stereo not drawn)	.	-3	.	.	.	.
COC(=O)[C@]12C[C@H](CC(=O)NCCC(C)C)C(=O)N(Cc3ccco3)C1=C[C@H](C(C)C)O[C@@H]2C1CC1	.	8	.	.	.	.
O=C(Cn1c(=S)[nH]c2ccccc2c1=O)N1CCN(c2ccc(F)cc2)CC1	-16	9	-2	11*	16*	26*
CC(C)(C)OC(=O)NCCc1ccccc1/C=C/S(=O)(=O)NC1CCCC1	.	-3	.	.	.	.
S=c1[nH]nc(-c2ccccc2)o1	1	-2	2	7	.	.
Cc1ccccc1-c1n[nH]c(=S)o1	-34	.	6	35*	35*	47*
CCS(=O)(=O)Nc1ccc(-c2ccc(NS(=O)(=O)CC)c(OC)c2)cc1OC	12	-1	3	17*	14*	16*
CCCC1CCC2(CCC(=O)N2CCO)CC1 (stereo not drawn)	.	4	.	.	.	.
C[C@H]1CN(C(=O)OC(C)(C)C)CCN1c1ccc(N2CCS(=O)(=O)CC2)c(C#N)c1	.	-4	.	1	.	.
Cc1ccc(/C=C/c2nc3ccccc3c(=O)[nH]2)cc1	-149	2	6	31*	40*	47*
CCOC(=O)c1c(N)sc(=S)c2c1CCC2	7	-6	6	9.5*	6	10*
S=c1nc[nH]c2c1cnn2-c1ccccc1	-30	11	5	17*	7	7	PG9 binder DR=>67;PGV04 DR counter=>67;PG126 binding DR=>67
O=C(NCCc1cccc(F)c1)c1cc2ccccn2n1	.	3	.	.	.	.
Cc1ccc(-c2cc(-c3n[nH]c(=S)o3)c3ccccc3n2)cc1	-10	-2	1	0	.	.
CCn1c(CNC(=O)c2ccccc2F)cc2ccccc21	-13	-3	-1	-1	.	.
CCn1c(-c2ccsc2)nc2c1c(=O)[nH]c(=O)n2Cc1ccccc1	11	10	-2	22*	39*	54*
SMILES	NR2E3 ag-1	NR1D1 modulator	NR2E3 ag-2	PG9 Ab binder	PG9 binder conf	PGV04 counter	others
O=C(COC(=O)c1ccc(O)cc1O)c1ccc2c(c1)OCO2	-37	-3	-2	-1	.	.
CC(=O)c1ccc(N2CCN(S(=O)(=O)c3ccc4c(c3)NC(=O)CC(=O)N4)CC2)cc1	-44	7	1	13*	17*	30*
CC(=O)Nc1ccc(S(=O)(=O)Nc2nc3ccccc3nc2-n2ccc(=NC(=O)c3ccccc3)cc2)cc1	-33	0	-3	0	.	.
N#Cc1cccc(NC(=O)OCCCN2CCC3(CCCCC3)C2=O)c1	.	-1	.	.	.	.
CSc1ccccc1-c1n[nH]c(=S)o1	-3	-3	.	35*	40*	52*
CCn1c(CNC(=O)c2ccccc2Cl)cc2ccccc21	-48	7	5	10*	24*	35*
CCOC(=O)CC[C@@]1(C(=O)OCC)C[C@@H](CC(=O)NCCCOC)C(=O)N2CCCC=C21	.	0	.	.	.	.
O=C(Oc1cccc2ccccc12)c1ccccc1	-1	2	.	-2	.	.
O=C1Cc2cc(S(=O)(=O)N3CCN(c4ccc(C(=O)O)cc4)CC3)ccc2N1	-20	-5	.	1	.	.
O=C(Cn1cnc2c(NCc3ccccc3)ncnc21)NCc1ccc2[nH]ccc2c1	-8	4	.	33*	16*	29*
COc1ccc(Cn2nnnc2C(c2cc3cccc(C)c3[nH]c2=O)N2CCOCC2)cc1 (stereo not drawn)	-33	-4	1	17*	16*	24*
Cc1cn(-c2ccc(Br)cc2)[nH]c1=O	-88	-3	0	10.0*	19*	21*
Nc1ncnc2c1cnn2-c1ccccc1	-18	-6	2	0	.	.
COc1ccc2nc(SCC(=O)NC3CC3)c(C#N)cc2c1	-6	6	15	20*	26*	47*
O=P1(O)Cc2ccccc2-c2ccccc21	7	0	.	-1	.	.
CCn1c(SCC(=O)Nc2ccc(S(=O)(=O)Nc3cc(C)nc(C)n3)cc2)nc2sc(C)c(C)c2c1=O	.	-8	.	.	.	.
CO[C@@H]1CN(C)C(=O)c2cc(NC(=O)NC3CCCCC3)ccc2OC[C@@H](C)N(CCc2ccccc2)C[C@@H]1C	.	6	.	1	.	.
O=C(COCc1ccccc1)NC1CCCCN(Cc2cccc(Cl)c2)C1=O (stereo not drawn)	.	5	.	.	.	.
O=C(COC(=O)c1cc(Cl)ccc1O)c1ccc2c(c1)OCO2	-22	8	1	11*	10*	15*
Cc1ccc2nc(SCC(=O)NCC3CCCO3)c(C#N)cc2c1 (stereo not drawn)	-5	-2	-1	13*	22*	36*
CC(=O)Nc1ccc(S(=O)(=O)Nc2nc3ccccc3nc2-n2ccc(=NC(=O)c3ccc(F)cc3)cc2)cc1	-2	9	0	41*	50*	81*
COc1ccc(NS(=O)(=O)CC(C)C)c(OC)c1	11	0	5	-1	.	.
O=C(Cn1cnc2c(OCc3ccccc3)ncnc21)NCc1ccc2[nH]ccc2c1	-13	0	.	-1	.	.

Screens from PubChem BioAssay.
